pIC50: −log10 of the molar value.

For test [1], the system named is L1210. Put plainly: Inhibition of [3H]thymidine uptake in L1210 cells. In kind it is functional, cell-based. Particulars: Mus musculus. The procedure, abridged: (§1)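 ³H-thymidine uptake into L1210 leukaemia cells measured by a modified rapid-mixing technique with inhibitor-stop. Values are mean ± SD of three or more separate determinations. IC50 is interpolated from concentration–inhibition curves.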

Test [2] concerns L1210. Description: Inhibition of [3H]thymidine uptake in L1210 cells at 10 uM. The note with it: Mus musculus. Type of test: functional. The procedure, abridged:
as §1

Test [3] concerns L1210. Description: Inhibition of [3H]-thymidine uptake in L1210 cells in the presence of 5 mg/mL human AGP at 10 uM. In kind it is functional, Mus musculus. The procedure, abridged:
(§2)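 Rapid-mixing, inhibitor-stop ³H-thymidine uptake into L1210 leukaemia cells run with 5 mg/mL human AGP present. Values are mean ± SD of three or more separate determinations. Significance of the difference from inhibition without AGP is taken at p ≤ 0.05.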

For test [4], the system named is L1210. Put plainly: Tested for the reduction in inhibition of [3H]thymidine uptake in L1210 cells in the presence of 5 mg/mL human AGP. Type of test: functional, Mus musculus. The procedure, abridged: as §2
Test [5] relates to L1210. Description: Compound was tested for the inhibition of [3H]thymidine uptake in L1210 cells at 100 uM. The note with it: Mus musculus. In kind it is functional. An outline of the steps: as §1
Test [6] relates to L1210. Put plainly: Inhibition of [3H]thymidine uptake in L1210 cells at 1 uM. Type of test: functional. Particulars: Mus musculus. The procedure, abridged: as §1
Test [7] relates to L1210. Put plainly: Tested for the reduction in inhibition of [3H]-thymidine uptake in L1210 cells in the presence of 5 mg/mL human AGP; NS, no significant reduction in inhibition by AGP. The note with it: Mus musculus. In kind it is functional, cell-based. The procedure, abridged: as §2
Test [8] deals with L1210. Put plainly: Compound was tested (100 uM) for the inhibition of [3H]thymidine uptake in L1210 cells in the presence of 5 mg/mL human AGP. Type of test: functional, Mus musculus. The procedure, abridged: as §2
Test [9] has as its system L1210. Put plainly: Inhibition of [3H]thymidine uptake in L1210 cells in the presence of 5 mg/mL human AGP at 1 uM. In kind it is functional, Mus musculus. The procedure, abridged:
as §2

Test [10] has as its system L1210. Put plainly: Compound was tested for the inhibition of [3H]thymidine uptake in L1210 cells at 0.1 uM. In kind it is functional. Particulars: Mus musculus. The procedure, abridged:
as §1

In test [11] the test system is L1210. Put plainly: Compound was tested for the inhibition of [3H]thymidine uptake in L1210 cells at 3 uM. Type of test: functional. Particulars: Mus musculus. The procedure, abridged: as §1

As for `OCC(O)COc1nc(N2CCCCC2)c2nc(OC[C@@H](O)CO)nc(N3CCCCC3)c2n1` (some centres not stated), the pIC50 in [1] is 5.06. In addition, in [2], the inhibition at 10 µM came out at 37%. For the same compound, in test [3], the Inhibition was found to be 29%. Besides, the Reduction in [4] was 22%. Moreover, in test [5], the inhibition at 100 µM came to 91%.
The compound `COc1ccc(CNc2nc(OCCO)nc3c(NCc4ccc(OC)cc4)nc(OCCO)nc23)cc1` had a pIC50 in test [1] of 6.17. In addition, the inhibition at 10 µM in [2] is 88%. Further, the inhibition at 1 µM in test [6] worked out at 40%. Also, the Reduction result in [7] is “No significant reduction in inhibition”.
Regarding `COCC(COc1nc(N2CCCCC2)c2nc(OCC(COC)OC)nc(N3CCCCC3)c2n1)OC` (configuration not stated), the pIC50 in test [1] was 5.73. In addition, at 10 µM the inhibition in test [2] was 87%. Further, in test [6], the inhibition at 1 µM came to 38%. For the same compound, the Inhibition in test [3] stood at 56%. Further, in test [4], the Reduction is recorded as 36%.
For `OCC(O)COc1nc(N2CCCCC2)c2nc(OCC(O)CO)nc(N3CCCCC3)c2n1` (configuration not stated), the inhibition at 10 µM in test [2] is 32%. Besides, the Inhibition was 34% in test [3] and 80% in test [8]. Moreover, in test [7], the Reduction result was “No significant reduction in inhibition”. This compound also registered an inhibition at 100 µM in test [5] of 83%.
In test [1], `COc1ccc(CN(C)c2nc(N(CCO)CCO)nc3c(N(C)Cc4ccc(OC)cc4)nc(N(CCO)CCO)nc23)cc1` showed a negative logarithm of the IC50 (pIC50) of 6.08. The same compound had an inhibition at 1 µM in test [6] of 71%. Besides, the Inhibition in [9] is recorded as 40%. For the same compound, in test [4], the Reduction came out at 46%. For the same compound, the inhibition at 0.1 µM in test [10] was determined as 27%.
`CC(O)CNc1nc(NCc2ccc3c(c2)OCO3)c2nc(NCC(C)O)nc(NCc3ccc4c(c3)OCO4)c2n1` (configuration not stated): in test [1], the pIC50 was 6.59. Besides, the inhibition at 10 µM in test [2] was 90%. Further, in test [6], 1 µM produced 69% inhibition. In addition, the Inhibition in [9] came to 64%. Also, in test [7], the Reduction result was “No significant reduction in inhibition”.
`OCC(O)CNc1nc(N2CCCCC2)c2nc(NCC(O)CO)nc(N3CCCCC3)c2n1` (configuration not stated) had a pIC50 in test [1] of 5.43. The compound further showed an inhibition at 10 µM in test [2] of 55%. The compound also returned an inhibition at 1 µM in [6] of 18%. The Inhibition in test [3] is 20%. Besides, the Reduction in test [4] was 64%.
The matching figures for `CC1(C)OC[C@H](COc2nc(N3CCCCC3)c3nc(OC[C@H]4COC(C)(C)O4)nc(N4CCCCC4)c3n2)O1`: 5.96, 87%, 47%, 62% and 29%.
The compound `COc1ccc(CN(C)c2nc(OCCO)nc3c(N(C)Cc4ccc(OC)cc4)nc(OCCO)nc23)cc1` had a negative-log IC50 (pIC50) in [1] of 6.37. Besides, the inhibition at 1 µM in [6] came to 74%. For the same compound, the Inhibition in test [9] was 17%. The Reduction in test [4] is given as 77%. The same compound returned an inhibition at 0.1 µM in [10] of 27%.
For the compound `CC1(C)OC[C@@H](COc2nc(N3CCCCC3)c3nc(OC[C@@H]4COC(C)(C)O4)nc(N4CCCCC4)c3n2)O1`, at 10 µM the inhibition in test [2] was 100%. Also, the inhibition at 3 µM in test [11] turned out to be 76%.
`COc1ccc(CNc2nc(NCC(C)O)nc3c(NCc4ccc(OC)cc4)nc(NCC(C)O)nc23)cc1` (configuration not stated): the pIC50 in [1] was 6.15. Testing at 1 µM in test [6] gave an inhibition of 58%. For the same compound, the Inhibition in [9] turned out to be 32%. For the same compound, the Reduction in test [4] came to 45%. Moreover, at 0.1 µM the inhibition in test [10] was 21%.
For the compound `OCCN(CCO)c1nc(NCc2ccccc2)c2nc(N(CCO)CCO)nc(NCc3ccccc3)c2n1`, the pIC50 in [1] is 6.22. Besides, in test [2], the inhibition at 10 µM came out at 91%. Further, at 1 µM the inhibition in test [6] was 51%. Moreover, the Inhibition is listed as 21% in test [9] and 75% in [3]. The Reduction in test [4] is listed as 44%.

The record behind these values is ChEMBL document CHEMBL1138764, “Resistance-modifying agents. 11.(1) Pyrimido[5,4-d]pyrimidine modulators of antitumor drug activity. Synthesis and structure-activity relationships for nucleoside transport inhibition and binding to alpha1-acid glycoprotein” (J Med Chem, 2004).
